In assay [1] the test system is Raoultella planticola. The assay can be described thus: Antibacterial activity against Klebsiella planticola MTCC 530 after 24 hrs by well diffusion method. The note with it: MTCC 530, 24 h. The class given is functional. The method, boiled down:
(§1)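 Bacteria spread (0.1 mL suspension) on Mueller-Hinton agar; 6.0 mm wells loaded with compound over a 250 to 0.48 per-well dose range, methanol as negative control. Incubated 24 h at 37 °C. MIC taken as the lowest concentration still giving an inhibition zone. Duplicates, mean reported.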
Background: Agar diffusion results depend on both activity and mobility in agar.

The test system of assay [2] is Staphylococcus aureus. The assay can be described thus: Bactericidal activity against Staphylococcus aureus MTCC 96 after 24 hrs. Type of assay: functional. Particulars: MTCC 96, 24 h. In outline:
(§2)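 Broth macrodilution in Mueller Hinton broth, compound serially diluted from 150 down to 0. Overnight bacterial culture added to a final 1.5 × 10^8 CFU/mL (0.5 McFarland), 24 h at 37 °C. Suspension then subcultured onto Mueller Hinton agar for 24 h at 37 °C. MBC is the lowest concentration killing the strain. Duplicates.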

For assay [3], the system named is Raoultella planticola. The assay is described as follows: Bactericidal activity against Klebsiella planticola MTCC 530 after 24 hrs. The class given is functional. Particulars: MTCC 530, 24 h. In outline:
as §2

The test system of assay [4] is Bacillus subtilis. The assay is described as follows: Antibiofilm activity against Bacillus subtilis MTCC 121 incubated for 24 hrs under static condition by crystal violet staining-based assay. Type of assay: functional. The method, boiled down:
(§3)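 Strains grown overnight in tryptone soy broth with 0.5% glucose. Compound (250 to 0) mixed with inoculum at 5 × 10^5 CFU/mL in polystyrene microtiter plates. Non-adherent cells washed off with PBS; wells stained with 0.1% crystal violet, dye solubilised in 95% ethanol, absorbance read at 540 nm. IC50 for 50% biofilm inhibition taken from dose-response curves. Triplicates, mean ± S.D.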

Assay [5] concerns Staphylococcus aureus. The assay can be described thus: Antibacterial activity against Staphylococcus aureus MLS16 MTCC 2940 after 24 hrs by well diffusion method. The class given is functional. Particulars: MLS16 MTCC 2940, 24 h. The method, boiled down: as §1
Assay [6] deals with Escherichia coli. The assay is described as follows: Bactericidal activity against Escherichia coli MTCC 739 after 24 hrs. The note with it: MTCC 739, 24 h. Type of assay: functional. The method, boiled down: as §2
In assay [7] the test system is Staphylococcus aureus. The assay can be described thus: Antibiofilm activity against Staphylococcus aureus MTCC 96 incubated for 24 hrs under static condition by crystal violet staining-based assay. The class given is functional. In outline: as §3
In assay [8] the test system is Micrococcus luteus. The assay is described as follows: Bactericidal activity against Micrococcus luteus MTCC 2470 after 24 hrs. The class given is functional. Particulars: MTCC 2470, 24 h. The method, boiled down:
as §2

Assay [9] concerns Bacillus subtilis. The assay can be described thus: Antibacterial activity against Bacillus subtilis MTCC 121 after 24 hrs by well diffusion method. Type of assay: functional. The note with it: MTCC 121, 24 h. The method, boiled down:
as §1

The test system of assay [10] is Micrococcus luteus. The assay can be described thus: Induction of intracellular ROS accumulation in Micrococcus luteus MTCC 2470 sessile biofilm cells at 0.5 to 4 ug/ml after 24 hrs by DCFH-DA staining-based assay. Type of assay: functional, cell-based. In outline:
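Intracellular ROS was measured in M. luteus MTCC 2470 biofilms grown in 24-well plates. Mature biofilms were treated and incubated 24 h at 30 °C together with […] DCFH-DA. Well contents were centrifuged at 5000 × g for 10 min. Fluorescence (ex 485/em 535 nm) was read separately for supernatant and for sessile cells resuspended in PBS. Triplicate, mean ± S.D.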

Assay [11] deals with Pseudomonas aeruginosa. The assay can be described thus: Bactericidal activity against Pseudomonas aeruginosa MTCC 2453 after 24 hrs. Particulars: MTCC 2453, 24 h. Type of assay: functional. The method, boiled down:
as §2

For assay [12], the system named is Pseudomonas aeruginosa. The assay can be described thus: Antibacterial activity against Pseudomonas aeruginosa MTCC 2453 after 24 hrs by well diffusion method. The class given is functional. Particulars: MTCC 2453, 24 h. In outline: as §1
For assay [13], the system named is Micrococcus luteus. The assay can be described thus: Antibacterial activity against Micrococcus luteus MTCC 2470 after 24 hrs by well diffusion method. The class given is functional. The note with it: MTCC 2470, 24 h. In outline: as §1
In assay [14] the test system is Pseudomonas aeruginosa. The assay can be described thus: Antibiofilm activity against Pseudomonas aeruginosa MTCC 2453 incubated for 24 hrs under static condition by crystal violet staining-based assay. The class given is functional. In outline:
as §3

Assay [15] relates to Staphylococcus aureus. The assay can be described thus: Antibiofilm activity against Staphylococcus aureus MLS16 MTCC 2940 incubated for 24 hrs under static condition by crystal violet staining-based assay. Type of assay: functional. The method, boiled down:
as §3

In assay [16] the test system is Staphylococcus aureus. The assay is described as follows: Bactericidal activity against Staphylococcus aureus MLS16 MTCC 2940 after 24 hrs. Type of assay: functional. The note with it: MLS16 MTCC 2940, 24 h. In outline: as §2
Assay [17] deals with Staphylococcus aureus. The assay can be described thus: Antibacterial activity against Staphylococcus aureus MTCC 96 after 24 hrs by well diffusion method. The class given is functional. The note with it: MTCC 96, 24 h. In outline: as §1
Assay [18] has as its system Escherichia coli. The assay can be described thus: Antibacterial activity against Escherichia coli MTCC 739 after 24 hrs by well diffusion method. The class given is functional. Particulars: MTCC 739, 24 h. In outline:
as §1

Assay [19] has as its system Bacillus subtilis. The assay is described as follows: Bactericidal activity against Bacillus subtilis MTCC 121 after 24 hrs. The class given is functional. The note with it: MTCC 121, 24 h. The method, boiled down: as §2
Assay [20] deals with Raoultella planticola. The assay can be described thus: Antibiofilm activity against Klebsiella planticola MTCC 530 incubated for 24 hrs under static condition by crystal violet staining-based assay. The class given is functional. The method, boiled down: as §3
Assay [21] relates to Micrococcus luteus. The assay can be described thus: Antibiofilm activity against Micrococcus luteus MTCC 2470 incubated for 24 hrs under static condition by crystal violet staining-based assay. Type of assay: functional. The method, boiled down:
as §3

Assay [22] deals with Escherichia coli. The assay is described as follows: Antibiofilm activity against Escherichia coli MTCC 739 incubated for 24 hrs under static condition by crystal violet staining-based assay. The class given is functional. The method, boiled down: as §3

The values that follow come from ChEMBL document CHEMBL3853298, “Total synthesis and in vitro bioevaluation of clavaminols A, C, H & deacetyl clavaminol H as potential chemotherapeutic and antibiofilm agents” (Eur J Med Chem, 2016).

SMILES strings stand for the structures. Converted amounts (≈) assume the structure as drawn. The source made the active and inactive calls.

The term MIC denotes the least concentration at which growth counts as inhibited. Read a high MIC as a less susceptible organism. As a reminder, the MBC is the smallest concentration meeting the test's criterion for killing. Broadly, the IC50 is the concentration that gives 50% inhibition. Low readings indicate greater potency in that assay, high ones weaker potency in that assay.

Take `O=C(O)c1cn(C2CC2)c2cc(N3CCNCC3)c(F)cc2c1=O` [CIPROFLOXACIN]: the MIC against Raoultella planticola [1], in the assay on Staphylococcus aureus [5], against Bacillus subtilis [9], against Pseudomonas aeruginosa [12], with Micrococcus luteus [13] and with Staphylococcus aureus [17] was 0.9 µg/mL (≈ 2.72 µM) throughout. The compound further returned a minimum inhibitory concentration (MIC) against Escherichia coli [18] of 0.9 µg/mL (≈ 2.72 µM). Also, the MBC with Staphylococcus aureus [2] was 0.9 µg/mL (≈ 2.72 µM); with Raoultella planticola [3], 0.9 µg/mL (≈ 2.72 µM); with Escherichia coli [6] it was 0.9 µg/mL (≈ 2.72 µM); with Micrococcus luteus [8] it was 1.9 µg/mL (≈ 5.73 µM); with Pseudomonas aeruginosa [11], 1.9 µg/mL (≈ 5.73 µM); in the assay with Staphylococcus aureus [16], 0.9 µg/mL (≈ 2.72 µM). The compound further returned an MBC against Bacillus subtilis [19] of 1.9 µg/mL (≈ 5.73 µM). For the same compound, the IC50 in the assay on Bacillus subtilis [4] amounted to 0.7 µg/mL (≈ 2.11 µM); in the assay on Staphylococcus aureus [7] it was 0.6 µg/mL (≈ 1.81 µM); with Staphylococcus aureus [15], 0.4 µg/mL (≈ 1.21 µM); in the assay on Raoultella planticola [20] it was 0.6 µg/mL (≈ 1.81 µM); in the assay with Micrococcus luteus [21] it was 0.5 µg/mL (≈ 1.51 µM). Also, in the assay with Micrococcus luteus [10], the result was Active. Also, the results for the INH with Pseudomonas aeruginosa [14] and with Escherichia coli [22] were 0.7 µg/mL and 0.8 µg/mL, respectively.
